Measured values published in ChEMBL document CHEMBL5149983, “Scaffold-Hopping Strategy on a Series of Proteasome Inhibitors Led to a Preclinical Candidate for the Treatment of Visceral Leishmaniasis” (J Med Chem, 2021).
≈ marks a conversion by molar mass, not a printed value. Calls of active or inactive are those of the source.

Experiments:
[1] = Cytotoxicity against human THP-1 cells; type: toxicity, cell-based
[2] = Intrinsic clearance in mouse liver microsomes; type: ADME, Microsome
[3] = Inhibition of chymotrypsin activity of proteasome beta5 subunit in Leishmania donovani amastigotes infected in human THP-1 cells incubated for 96 hrs by INMAC assay; conditions: THP-1, 96 h, read-out: pEC50 (converted)
[4] = Solubility of the compound in FaSSIF at pH 6.5 measured after 4 hrs by HPLC-UV analysis; type: physicochemical; conditions: for solubility at 4 h: FaSSIF, pH 6.5
[5] = test system: THP-1; conditions: Leishmania donovani, time 96.0 hrs
[6] = Metabolic stability of the compound in human plasma assessed as parent compound remaining measured after 3 hrs; type: ADME, cell-free; conditions: read-out: Stability
[7] = Genotoxicity against Salmonella typhimurium by Ames test; type: toxicity; conditions: salmonella enterica subsp. enterica serovar typhimurium
[8] = Time during which drug concentration exceeds EC90 for inhibition of chymotrypsin activity of proteasome beta5 subunit in Leishmania donovani amastigotes infected in human THP-1 cells in NMRI mouse blood at 50 mg/kg, po by UPLC-MS/MS analysis; type: organism-based; conditions: in vivo
Outline: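 Not measured directly. Time above EC90 at 50 mg/kg po was projected from the 10 mg/kg oral mouse blood profile, assuming exposure rises linearly with dose.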

[9] = Metabolic stability of the compound in mouse plasma assessed as parent compound remaining measured after 3 hrs; type: ADME, cell-free; conditions: read-out: Stability
[10] = Time during which drug concentration exceeds EC90 for inhibition of chymotrypsin activity of proteasome beta5 subunit in Leishmania donovani amastigotes infected in human THP-1 cells in NMRI mouse blood at 10 mg/kg, po by UPLC-MS/MS analysis; type: organism-based; conditions: in vivo
Outline: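 Mice received a single 10 mg/kg oral dose, with a separate 3 mg/kg iv arm in the same PK study. Blood levels were followed over time, and time above the EC90 threshold was taken from the oral blood profile.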

[11] = Kinetic aqueous solubility of the compound by CLND method; type: physicochemical; conditions: buffer; read-out: Kinetic_solubility
[12] = test system: Leishmania donovani; assay: Antileishmanial activity against amastigote stage of Leishmania donovani MHOM/ET/67/HU3 infected in BALB/c mouse assessed as reduction in parasitemia at 25 mg/kg, po bid for 10 days; type: functional, organism-based; conditions: time 10.0 day
[13] = test system: Leishmania donovani; assay: Antileishmanial activity against amastigote stage of Leishmania donovani MHOM/ET/67/HU3 infected in po dosed BALB/c mouse assessed as reduction in parasitemia administered twice a day for 10 days; type: functional; conditions: MHOM/ET/67/HU3, 240 h, time 10 day

| SMILES | CLH [2] | EC50 [1] | other results |
| --- | --- | --- | --- |
| O=C(Nc1ccc(F)c(-c2cn3nc(N4CCOCC4)cnc3n2)c1)N1CCCC1 | – | – | solubility at 4 h [4]: 32 µM (≈ 13.2 µg/mL); Activity [7]: Toxic |
| Cn1c(-c2cc(NC(=O)N3CCCC3)ccc2F)cc2cc(N3CCOCC3)cnc21 | – | > 50.1 µM | – |
| O=C(Nc1cccc(-c2cc3cc(-c4ccccc4)cnc3[nH]2)c1)N1CCCC1 | – | > 50.1 µM | – |
| O=C1CN(c2cnc3nc(-c4cc(NC(=O)N5CCCC5)ccc4F)ccn23)CCN1 | – | > 50.1 µM | – |
| O=C(Nc1ccc(F)c(-c2cn3ncc(N4CCOCC4)cc3n2)c1)N1CCCC1 | – | > 50.1 µM | – |
| O=C(Nc1cccc(-c2nc3ccccc3o2)c1)c1ccco1 | – | > 50.1 µM | Activity [7]: Toxic |
| O=C(Nc1ccc(F)c(-c2ccn3c(N4CCOCC4)cnc3n2)c1)N1CCCC1 [GSK-3494245] | 0.8 mL/min/g | ≥ 63.1 µM | EC50 [3]: 1.58 µM; Activity [12]: Active; ED90 [13]: 16 mg/kg; ED99 [13]: 30 mg/kg; solubility at 4 h [4]: 440 µM (≈ 181 µg/mL); Activity [7]: Non-Toxic |
| O=C(Nc1ccc(F)c(-c2cc3nc(N4CCOCC4)cnc3[nH]2)c1)N1CCCC1 | – | > 50.1 µM | – |
| CC(=O)N1CCN(c2cnc3nc(-c4cc(NC(=O)N5CCCC5)ccc4F)ccn23)CC1 | – | > 50.1 µM | – |
| O=C(Nc1cccc(-c2cc3ncc(-c4ccccc4)cn3n2)c1)N1CCCC1 | – | > 50.1 µM | – |
| O=C(Nc1cccc(-c2cc3cc(N4CCOCC4)nnc3o2)c1)N1CCCC1 | – | > 50.1 µM | – |

Second part, led by results:

| CLH [2] | SMILES | EC50 [1] | other results |
| --- | --- | --- | --- |
| < 0.5 mL/min/g | O=C(Nc1cccc(-c2cn3cc(N4CCOCC4)cnc3n2)n1)N1CCCC1 | > 50.1 µM | – |
| < 0.5 mL/min/g | O=C(Nc1ccc(F)c(-c2cn3cc(N4CCOCC4)cnc3n2)c1)N1CCCC1 | > 50.1 µM | EC50 [3]: 0.631 µM; solubility at 4 h [4]: 15 µM (≈ 6.16 µg/mL); pEC90 [5]: 5.7; remaining at 3 h [6]: 100%; Activity [7]: Toxic; T>EC90 [8]: > 6 h; remaining at 3 h [9]: 100%; T>EC90 [10]: 2 h |
| < 0.5 mL/min/g | O=C(Nc1nccc(-c2cn3cc(N4CCOCC4)cnc3n2)n1)N1CCCC1 | > 50.1 µM | solubility ([4]; simulated gi fluid, pH 6.5, 4 h): > 2500 µM |
| < 0.5 mL/min/g | O=C(Nc1cnnc(-c2cn3cc(N4CCOCC4)cnc3n2)c1)N1CCCC1 | > 50.1 µM | – |
| 24 mL/min/g | O=C(Nc1cccc(-c2nc3ncccc3o2)c1)c1ccco1 | > 50.1 µM | EC50 [3]: 6.31 µM |
| 2.7 mL/min/g | C[C@H]1CN(c2cnc3nc(-c4cc(NC(=O)N5CCCC5)ccc4F)ccn23)CCO1 | – | EC50 [3]: 1.26 µM; solubility at 4 h [4]: 1320 µM (≈ 561 µg/mL); solubility kinetic [11]: ≥ 362 µM |
| 1.8 mL/min/g | C[C@@H]1CN(c2cnc3nc(-c4cc(NC(=O)N5CCCC5)ccc4F)ccn23)CCO1 | – | EC50 [3]: 1 µM; solubility at 4 h [4]: 1580 µM (≈ 670 µg/mL); solubility kinetic [11]: 345 µM (≈ 146 µg/mL) |
| < 0.5 mL/min/g | COc1ccc(NC(=O)N2CCCC2)cc1-c1cn2cc(N3CCOCC3)cnc2n1 | > 50.1 µM | – |
| < 0.5 mL/min/g | O=C(Nc1cc(-c2cn3cc(N4CCOCC4)cnc3n2)ncn1)N1CCCC1 | > 50.1 µM | – |
| < 0.5 mL/min/g | O=C(Nc1ccc(F)c(-c2ccn3c(N4CCNCC4)cnc3n2)c1)N1CCCC1 | > 50.1 µM | – |
| 3.3 mL/min/g | O=C(Nc1ccc(F)c(-c2cnn3c(-c4ccccc4)cnc3n2)c1)N1CCCC1 | > 50.1 µM | EC50 [3]: 1.26 µM; solubility at 4 h [4]: 3 µM (≈ 1.21 µg/mL) |
| 0.7 mL/min/g | O=C(Nc1ccc(F)c(-c2nc3cc(N4CCOCC4)cnn3n2)c1)N1CCCC1 | > 50.1 µM | EC50 [3]: 0.794 µM; solubility at 4 h [4]: 182 µM (≈ 74.9 µg/mL) |
| < 0.5 mL/min/g | O=C(Nc1ccc(F)c(-c2nc3ncc(N4CCOCC4)cn3n2)c1)N1CCCC1 | – | – |
| < 0.5 mL/min/g | O=C(Nc1cncc(-c2cn3cc(N4CCOCC4)cnc3n2)n1)N1CCCC1 | > 50.1 µM | – |
